Active and inactive are the calls of the source. Rule as the data show it, unless noted: active = inhibition above about 30%; inactive = the rest.
Legend:
[1] = reducers of endogenous Her2 protein level, primary screen, SKBR3 breast tumor cells, AlphaScreen, ATP viability (AID 461;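 active = Her2 level under about 52% in both replicate screens, with viability over 70% of control, limit read from the data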;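 as to Her2 level: lower value means less Her2 protein in the cells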;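 as to viability: percent of carrier control wells set as 100% viability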); conditions: 18-24 h, measured here: SKBR3 viability, ATP luminescence, at 10 µM
[2] = target: Receptor tyrosine-protein kinase erbB-2 (Homo sapiens) (UniProt P04626); assay: as above; conditions: 18-24 h, at 10 µM, stronger effect = lower value
[3] = SK-BR-3 cell growth inhibitors, pilot screen, 24 h, human (AID 572;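 active = viability at or below 10% of carrier control in both of two separate runs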;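 also: compound exposure lasted between 18 and 24 h rather than exactly 24 h; 100% = carrier-treated control wells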); conditions: SK-BR-3 viability, CellTiter-Glo luminescence, at 10 µM, stronger effect = lower value
[4] = HUVEC growth inhibition – cell-based, human, primary screen (AID 575;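 active = viability at or below 30% in both replicate assays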;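 also: 100% = median of untreated cell wells with 0.1% DMSO on each plate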); conditions: HUVEC proliferation, CellTiter-Glo luminescence, 72 h; at 10 µM; stronger effect = lower value
Procedure, shortened: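 System: primary human umbilical vein endothelial cells; Quantity: 1250 endothelial cells in each well; Buffer or medium: supplemented EBM, 2% fetal bovine serum; Doses: one dose, 10 µM final, 0.1% DMSO; Incubation: 72 h compound incubation; Technique: ATP-based CellTiter-Glo luminescent read; Evaluation: percent of median DMSO-control luminescence; Controls: vehicle and MePR control wells.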

[5] = growth inhibitors of H69AR lung tumor, primary screen, human, duplicate replicates (AID 580;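 active = viability at or under a set limit in both replicates, limit being median viability minus 3 SD, cut at about 48% in these data, passing the limit was not always enough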;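 also: 100% = mean luminescence of untreated wells and 0% = no signal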); conditions: H69AR lung tumor cells viability, ATP luminescence, 72 h; at 10 µM; stronger effect = lower value
[6] = reversal of MRP1-mediated doxorubicin resistance, pilot screen, H69AR cells, doxorubicin co-treatment (AID 601;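 active = viability loss from added drug above about 55%, and viability with drug at most 40%, in both replicates, limit read from the data, passing the limit was not always enough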); conditions: CellTiter-Glo, 72 h, at 10 µM; for differential viability (reversal): stronger effect = higher value
[7] = 384-well plate pilot, post-Golgi transport modulator project, inhibition of yeast transport mutant growth (AID 636; in the data active = inhibition above about 31%); conditions: absorbance 615 nm, about 18 h, stronger effect = higher value
[8] = growth suppression of yeast trafficking mutant, preliminary HTS, modulators of trafficking downstream of Golgi apparatus project, 1536-format plate, OD 615 nm (AID 637); conditions: yeast transport mutant growth, absorbance 615 nm, 18 h; stronger effect = higher value
[9] = H69AR cells + 2 uM doxorubicin, measured here: viability with 2 uM doxorubicin, stronger effect = lower value
[10] = H69AR cells, compound alone cytotoxicity

Chain of Receptor tyrosine-protein kinase erbB-2 (Homo sapiens) (P04626 whole entry, looked up): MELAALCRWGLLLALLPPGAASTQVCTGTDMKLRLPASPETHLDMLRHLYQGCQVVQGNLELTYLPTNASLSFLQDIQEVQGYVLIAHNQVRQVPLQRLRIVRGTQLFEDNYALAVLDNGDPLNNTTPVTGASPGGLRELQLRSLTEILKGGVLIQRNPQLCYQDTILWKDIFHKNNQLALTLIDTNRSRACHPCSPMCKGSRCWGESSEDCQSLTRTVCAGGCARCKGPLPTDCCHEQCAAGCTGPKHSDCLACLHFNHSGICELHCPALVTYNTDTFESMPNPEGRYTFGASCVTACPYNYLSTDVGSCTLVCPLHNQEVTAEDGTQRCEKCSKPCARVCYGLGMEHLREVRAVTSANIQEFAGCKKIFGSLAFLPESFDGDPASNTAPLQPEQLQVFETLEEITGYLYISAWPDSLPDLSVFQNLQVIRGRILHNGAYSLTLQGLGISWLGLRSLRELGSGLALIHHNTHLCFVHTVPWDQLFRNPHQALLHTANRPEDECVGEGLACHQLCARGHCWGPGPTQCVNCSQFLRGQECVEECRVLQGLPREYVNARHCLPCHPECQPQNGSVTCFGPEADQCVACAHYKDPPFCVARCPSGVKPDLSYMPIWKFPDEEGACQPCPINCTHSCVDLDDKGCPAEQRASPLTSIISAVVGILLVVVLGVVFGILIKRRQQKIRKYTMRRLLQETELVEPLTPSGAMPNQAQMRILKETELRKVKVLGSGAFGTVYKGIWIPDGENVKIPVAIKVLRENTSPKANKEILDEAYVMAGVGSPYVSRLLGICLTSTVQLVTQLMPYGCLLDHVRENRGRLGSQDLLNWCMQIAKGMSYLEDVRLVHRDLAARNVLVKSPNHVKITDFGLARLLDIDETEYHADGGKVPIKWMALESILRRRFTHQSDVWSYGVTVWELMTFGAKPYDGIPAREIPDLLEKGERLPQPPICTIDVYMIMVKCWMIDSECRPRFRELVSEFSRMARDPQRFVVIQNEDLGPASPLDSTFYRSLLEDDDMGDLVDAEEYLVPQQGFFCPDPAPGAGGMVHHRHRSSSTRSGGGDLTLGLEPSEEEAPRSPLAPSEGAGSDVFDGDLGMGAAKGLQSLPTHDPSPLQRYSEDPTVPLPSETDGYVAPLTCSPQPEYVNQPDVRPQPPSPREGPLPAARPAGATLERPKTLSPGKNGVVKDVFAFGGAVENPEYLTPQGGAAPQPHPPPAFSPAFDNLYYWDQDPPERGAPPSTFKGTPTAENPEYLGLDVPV

| SMILES | viability [1] [%] | Her2 level [2] | viability [3] | viability [4] | viability [5] | differential viability (reversal) ([6]; H69AR cells + 2 uM doxorubicin) | viability [6, 9] [%] | viability [6, 10] [%] | inhibition [7] | inhibition [8] |
| --- | --- | --- | --- | --- | --- | --- | --- | --- | --- | --- |
| Cc1ccc(NC(=O)CN2CC(C)SC2=NC2CCCCC2)cc1 (stereo not given) | 84.5 | 113% (inactive) | 84.5% (inactive) | 96% (inactive) | 83.9% (inactive) | 0.935% (inactive) | 83 | 83.9 | -6.8% (inactive) | 1.94% (inactive) |
| COc1ccccc1-c1noc(-c2cccnc2)n1 | 94 | 102% (inactive) | 94% (inactive) | 117% (inactive) | 92.3% (inactive) | 0.91% (inactive) | 91.4 | 92.3 | -2.89% (inactive) | -0.66% (inactive) |
| CCOC(=O)C(NC(=O)C1CCCN1C(=O)OCc1ccccc1)C(=O)OCC (stereo not given) | 104 | 94.5% (inactive) | 104% (inactive) | 98.2% (inactive) | 99.8% (inactive) | 3.49% (inactive) | 96.3 | 99.8 | -1.58% (inactive) | -1.77% (inactive) |
| COCCCNC(=O)C1CCCN(C(=O)Nc2ccc(OC)cc2)C1 (stereo not given) | 98 | 89% (inactive) | 98% (inactive) | 100% (inactive) | 90.4% (inactive) | 6.8% (inactive) | 83.6 | 90.4 | -7.03% (inactive) | 1.83% (inactive) |
| COc1ccc(CCNS(=O)(=O)c2ccc3oc(C(=O)O)c(C)c3c2)cc1OC | 109 | 92% (inactive) | 109% (inactive) | 112% (inactive) | 88.7% (inactive) | -2.46% (inactive) | 91.2 | 88.7 | 0.78% (inactive) | 1.15% (inactive) |
| Cc1cc(C(F)(F)F)nn1Cc1ccc(C(=O)NCc2ccco2)o1 | 97 | 105% (inactive) | 97% (inactive) | 95.3% (inactive) | 89.9% (inactive) | 0.38% (inactive) | 89.5 | 89.9 | -0.53% (inactive) | 0.82% (inactive) |
| COc1ccc(S(=O)(=O)CCC(=O)O)cc1 | 96.5 | 83.5% (inactive) | 96.5% (inactive) | 93.7% (inactive) | 106% (inactive) | 10.3% (inactive) | 95.7 | 106 | -4.05% (inactive) | 2.54% (inactive) |
| CCOCCCNC(=O)C1CCN(S(=O)(=O)N(CC(C)C)CC(C)C)CC1 | 121 | 100% (inactive) | 121% (inactive) | 97.9% (inactive) | 111% (inactive) | 24% (inactive) | 87.3 | 111 | -4.13% (inactive) | 2.1% (inactive) |
| Cn1c(C(=O)N2CCN(C(=O)c3ccco3)CC2)cc2c(=O)n3ccccc3nc21 | 100 | 104% (inactive) | 100% (inactive) | 82.3% (inactive) | 82.6% (inactive) | -0.835% (inactive) | 83.4 | 82.6 | 0.26% (inactive) | -0.98% (inactive) |
| Nc1sccc1C(=O)c1ccc(Cl)cc1 | 100 | 85% (inactive) | 100% (inactive) | 82.9% (inactive) | 90.2% (inactive) | 4.88% (inactive) | 85.3 | 90.2 | 0% (inactive) | -4.17% (inactive) |
| COc1ccc(N(CC(=O)NCCSC(C)(C)C)S(C)(=O)=O)c(OC)c1 | 91 | 97.5% (inactive) | 91% (inactive) | 106% (inactive) | 92.8% (inactive) | -8.27% (inactive) | 101 | 92.8 | 1.04% (inactive) | 2.62% (inactive) |
| COc1ccc(C2C(C#N)=C(N)OC3=C2C(=O)CC(C)C3)c(OC)c1OC (stereo not given) | 102 | 134% (inactive) | 102% (inactive) | 101% (inactive) | 100% (inactive) | 3.42% (inactive) | 96.6 | 100 | 2.86% (inactive) | -4.83% (inactive) |
| CCCCCn1c(N2CCN(Cc3ccccc3)CC2)nc2c1c(=O)[nH]c(=O)n2C | 110 | 78% (inactive) | 110% (inactive) | 93.3% (inactive) | 76.9% (inactive) | 23.7% (inactive) | 53.2 | 76.9 | -6.67% (inactive) | -2.46% (inactive) |
| COc1cc(NC(=O)Cc2nn(C)c(=O)c3ccccc23)cc(OC)c1 | 87.5 | 91.5% (inactive) | 87.5% (inactive) | 73% (inactive) | 84.3% (inactive) | -2.83% (inactive) | 87.1 | 84.3 | -2.24% (inactive) | -2.9% (inactive) |
| COC(=O)c1ccc(-c2ccc(CNCC(O)c3ccccc3)o2)cc1 (stereo not given) | 111 | 101% (inactive) | 111% (inactive) | 88.8% (inactive) | 101% (inactive) | 8.78% (inactive) | 92.2 | 101 | -2.03% (inactive) | 1.83% (inactive) |
| CCN(Cc1nc2ccccc2c(=O)[nH]1)Cc1cc(=O)oc2cc(C)c(C)cc12 | 107 | 102% (inactive) | 107% (inactive) | 63% (inactive) | 62.9% (inactive) | 21% (inactive) | 42 | 62.9 | -4.68% (inactive) | -1.67% (inactive) |
| Cc1cc(C)c2cc3c(ccn3C3OC[C@H](O)[C@H](O)[C@H]3O)cc2n1 (stereo not given in full) | 95 | 105% (inactive) | 95% (inactive) | 90.2% (inactive) | 97.4% (inactive) | 7.18% (inactive) | 90.3 | 97.4 | -1.92% (inactive) | 1% (inactive) |
| O=C(Nc1cccc(C(F)(F)F)c1)c1cccnc1N1CCCC1 | 99 | 102% (inactive) | 99% (inactive) | 102% (inactive) | 95% (inactive) | -6.8% (inactive) | 102 | 95 | -2% (inactive) | -1.29% (inactive) |
| CCOc1ccccc1Nc1ncnc2ccccc12 | 101 | 81% (inactive) | 101% (inactive) | 78.4% (inactive) | 82% (inactive) | 1.99% (inactive) | 80 | 82 | -1.45% (inactive) | 0.18% (inactive) |
| CCOC(=O)c1c(NC(=O)OC)sc(C(=O)N(C)C)c1C | 109 | 94.5% (inactive) | 109% (inactive) | 112% (inactive) | 108% (inactive) | 20% (inactive) | 87.9 | 108 | -6.89% (inactive) | -4% (inactive) |
| Cn1c(C(=O)NCC2CCCO2)cc2c(=O)[nH]c3ccccc3c21 (stereo not given) | 81 | 98% (inactive) | 81% (inactive) | 108% (inactive) | 88.4% (inactive) | 4.57% (inactive) | 83.8 | 88.4 | -4.67% (inactive) | -7.05% (inactive) |
| COc1ccc(CN(Cc2nc3ccccc3c(=O)[nH]2)C(=O)NC2CCCCC2)cc1 | 95.5 | 71% (inactive) | 95.5% (inactive) | 91.4% (inactive) | 90.2% (inactive) | 0.78% (inactive) | 89.4 | 90.2 | -4.61% (inactive) | -0.5% (inactive) |
| Cc1cc(C)cc(NS(=O)(=O)c2ccc3[nH]c(=O)[nH]c3c2)c1 | 108 | 89% (inactive) | 108% (inactive) | 90.1% (inactive) | 85.5% (inactive) | -0.57% (inactive) | 86 | 85.5 | -2.21% (inactive) | -4.5% (inactive) |
| CCCn1cc(SCC(=O)NCc2ccco2)c2ccccc21 | 98.5 | 90% (inactive) | 98.5% (inactive) | 92.3% (inactive) | 94% (inactive) | 15.4% (inactive) | 78.6 | 94 | -5.47% (inactive) | 0.48% (inactive) |
| Cc1ccc(C)c(/C(O)=C2\C(=O)C(=O)N(CCCN3CCOCC3)C2c2cccnc2)c1 (stereo not given) | 99 | 101% (inactive) | 99% (inactive) | 91.4% (inactive) | 90.2% (inactive) | -5.11% (inactive) | 95.3 | 90.2 | -3.59% (inactive) | -2.33% (inactive) |
| O=C(c1cc(S(=O)(=O)N2CCOCC2)ccc1F)N1CCCc2ccccc21 | 99 | 87% (inactive) | 99% (inactive) | 102% (inactive) | 90.9% (inactive) | -3.44% (inactive) | 94.3 | 90.9 | 0.64% (inactive) | -2.83% (inactive) |
| CCOCCCNC(=O)C1CCN(C(=O)Nc2ccc(Cl)cc2)CC1 | 103 | 92.5% (inactive) | 103% (inactive) | 94.7% (inactive) | 102% (inactive) | 10.9% (inactive) | 90.8 | 102 | -5% (inactive) | -1% (inactive) |
| O=C(CSc1nc2ncccc2[nH]1)Nc1ccc2c(c1)OCCO2 | 108 | 118% (inactive) | 108% (inactive) | 85.6% (inactive) | 82% (inactive) | -0.395% (inactive) | 82.4 | 82 | -2.86% (inactive) | -0.82% (inactive) |

From PubChem BioAssay
